Publication PMC10401071 (Cancer Discovery, 2023)
Like-named read-outs stand apart in the source and are kept apart here.

Legend:
[1] = format: in vivo, human
How it was run: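 Adults with advanced solid tumours (ECOG 0–1; TP53 wild-type or unknown) received oral test compound on day 1 of 21-day cycles or days 1 and 8 of 28-day cycles, until progression or unacceptable toxicity. Antiemetic prophylaxis followed guidelines. AE incidence and severity were graded per NCI CTCAE v5.0 and summarised descriptively.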

SJSA-1 = SJSA-1 proliferation assay, in vitro; cited from earlier work

SMILES: Cc1c(C(=O)O)ccc2c3n(nc12)[C@@H]1[C@H](C3)N(CC2CC2)[C@@]2(C(=O)Nc3cc(Cl)ccc32)[C@H]1c1cccc(Cl)c1F [brigimadlin]
- TRAE Dysgeusia, Grade ≥3 ([1]; D1D8q4w (n = 25)): 0 n (%)
- TRAE Fatigue, All grades ([1]; D1D8q4w (n = 25)): 10 (40.0) n (%)
- TRAE Fatigue, Grade ≥3 ([1]; D1D8q4w (n = 25)): 0 n (%)
- TRAE Gastroesophageal reflux disease, All grades ([1]; D1D8q4w (n = 25)): 3 (12.0) n (%)
- TRAE Gastroesophageal reflux disease, Grade ≥3 ([1]; D1D8q4w (n = 25)): 0 n (%)
- TRAE Increased alanine aminotransferase, All grades ([1]; D1D8q4w (n = 25)): 0 n (%)
- TRAE Increased alanine aminotransferase, Grade ≥3 ([1]; D1D8q4w (n = 25)): 0 n (%)
- TRAE Increased aspartate aminotransferase, All grades ([1]; D1D8q4w (n = 25)): 1 (4.0) n (%)
- TRAE Increased aspartate aminotransferase, Grade ≥3 ([1]; D1D8q4w (n = 25)): 0 n (%)
- TRAE Nausea, All grades ([1]; D1D8q4w (n = 25)): 19 (76.0) n (%)
- TRAE Nausea, Grade ≥3 ([1]; D1D8q4w (n = 25)): 0 n (%)
- TRAE Neutropenia, All grades ([1]; D1D8q4w (n = 25)): 6 (24.0) n (%)
- TRAE Neutropenia, Grade ≥3 ([1]; D1D8q4w (n = 25)): 5 (20.0) n (%)
- TRAE Thrombocytopenia, Grade ≥3 ([1]; D1D8q4w (n = 25)): 5 (20.0) n (%)
- TRAE Vomiting, All grades ([1]; D1D8q4w (n = 25)): 15 (60.0) n (%)
- TRAE Vomiting, Grade ≥3 ([1]; D1D8q4w (n = 25)): 1 (4.0) n (%)
- patients with nausea leading to dose reduction ([1]; D1q3w): three
- patients with thrombocytopenia leading to dose reduction ([1]; D1q3w): four
- serious AE neutropenia ([1]; D1q3w): three
- serious AE thrombocytopenia ([1]; D1q3w): three
- Any AE ([1]; D1q3w (n = 29)): 29 (100.0) n (%)
- Any AE (any cause) leading to study drug discontinuation ([1]; D1q3w (n = 29)): 2 (6.9) n (%)
- Any AE (any cause) leading to study drug dose reduction ([1]; D1q3w (n = 29)): 11 (37.9) n (%)
- Any TRAE ([1]; D1q3w (n = 29)): 27 (93.1) n (%)
- Any grade ≥3 AE ([1]; D1q3w (n = 29)): 21 (72.4) n (%)
- Any grade ≥3 TRAE ([1]; D1q3w (n = 29)): 17 (58.6) n (%)
- Serious AEs (any cause) ([1]; D1q3w (n = 29)): 9 (31.0) n (%)
- TRAE Alopecia, All grades ([1]; D1q3w (n = 29)): 6 (20.7) n (%)
- TRAE Alopecia, Grade ≥3 ([1]; D1q3w (n = 29)): 0 n (%)
- TRAE Anemia, All grades ([1]; D1q3w (n = 29)): 12 (41.4) n (%)
- TRAE Anemia, Grade ≥3 ([1]; D1q3w (n = 29)): 3 (10.3) n (%)
- TRAE Decreased appetite, All grades ([1]; D1q3w (n = 29)): 10 (34.5) n (%)
- TRAE Decreased appetite, Grade ≥3 ([1]; D1q3w (n = 29)): 0 n (%)
- TRAE Decreased lymphocyte count, All grades ([1]; D1q3w (n = 29)): 5 (17.2) n (%)
- TRAE Decreased lymphocyte count, Grade ≥3 ([1]; D1q3w (n = 29)): 3 (10.3) n (%)
- TRAE Decreased weight, All grades ([1]; D1q3w (n = 29)): 3 (10.3) n (%)
- TRAE Decreased weight, Grade ≥3 ([1]; D1q3w (n = 29)): 0 n (%)
- TRAE Decreased white blood cell count, All grades ([1]; D1q3w (n = 29)): 9 (31.0) n (%)
- TRAE Decreased white blood cell count, Grade ≥3 ([1]; D1q3w (n = 29)): 5 (17.2) n (%)
- TRAE Diarrhea, All grades ([1]; D1q3w (n = 29)): 8 (27.6) n (%)
- TRAE Diarrhea, Grade ≥3 ([1]; D1q3w (n = 29)): 0 n (%)
- TRAE Dysgeusia, All grades ([1]; D1q3w (n = 29)): 5 (17.2) n (%)
- TRAE Dysgeusia, Grade ≥3 ([1]; D1q3w (n = 29)): 0 n (%)
- TRAE Fatigue, All grades ([1]; D1q3w (n = 29)): 15 (51.7) n (%)
- TRAE Fatigue, Grade ≥3 ([1]; D1q3w (n = 29)): 1 (3.4) n (%)
- TRAE Gastroesophageal reflux disease, All grades ([1]; D1q3w (n = 29)): 2 (6.9) n (%)
- TRAE Gastroesophageal reflux disease, Grade ≥3 ([1]; D1q3w (n = 29)): 0 n (%)
- TRAE Increased alanine aminotransferase, All grades ([1]; D1q3w (n = 29)): 3 (10.3) n (%)
- TRAE Increased alanine aminotransferase, Grade ≥3 ([1]; D1q3w (n = 29)): 0 n (%)
- TRAE Increased aspartate aminotransferase, All grades ([1]; D1q3w (n = 29)): 4 (13.8) n (%)
- TRAE Increased aspartate aminotransferase, Grade ≥3 ([1]; D1q3w (n = 29)): 0 n (%)
- TRAE Nausea, All grades ([1]; D1q3w (n = 29)): 21 (72.4) n (%)
- TRAE Nausea, Grade ≥3 ([1]; D1q3w (n = 29)): 4 (13.8) n (%)
- TRAE Neutropenia, Grade ≥3 ([1]; D1q3w (n = 29)): 8 (27.6) n (%)
- TRAE Thrombocytopenia, All grades ([1]; D1q3w (n = 29)): 15 (51.7) n (%)
- TRAE Thrombocytopenia, Grade ≥3 ([1]; D1q3w (n = 29)): 9 (31.0) n (%)
- TRAE Vomiting, All grades ([1]; D1q3w (n = 29)): 13 (44.8) n (%)
- TRAE Vomiting, Grade ≥3 ([1]; D1q3w (n = 29)): 0 n (%)
- TRAE neutropenia grade 3 ([1]; all 54 patients): 9.3%
- TRAE neutropenia grade 4 ([1]; all 54 patients): 14.8%
- TRAE thrombocytopenia grade 3 ([1]; all 54 patients): 13.0%
- TRAE thrombocytopenia grade 4 ([1]; all 54 patients): 13.0%
- grade ≥3 TRAE neutropenia ([1]; all 54 patients): 24.1%
- grade ≥3 TRAE thrombocytopenia ([1]; all 54 patients): 25.9%
- patients with a grade ≥3 AE ([1]; all 54 patients): 61.1%
- patients with a serious AE ([1]; all 54 patients): 33.3%
- patients with grade ≥3 TRAEs ([1]; all 54 patients): 46.3%
- patients with investigator-reported TRAEs ([1]; all 54 patients): 92.6%
- TRAE nausea ([1]; all 54 patients, all grades): 74.1%
- TRAE vomiting ([1]; all 54 patients, all grades): 51.9%
- treatment discontinuation due to a hematologic TRAE ([1]; both treatment arms): no patient discontinued treatment with brigimadlin due to a hematologic TRAE
- IC50 (SJSA-1): 0.012 µM
